Source: PubChem BioAssay
In the library only some 2.5% were active in any assay of this set; here they are far more common.
NR2E3 ag-1 – NR2E3 (human) agonism; Q9Y5X4; GST-NR2E3/biotin-RetCOR TR-FRET, 1536-well; inhibition of corepressor binding, % at 4.78 µM; 320,000 tested, 0.12% active;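 active means percent inhibition above the cutoff of mean plus 3 SD of all tested compounds, set per screening campaign, cut at about 20% in these data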;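 further: 0% = DMSO wells and 100% = biotin wells as full block of FRET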
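Format: 1536-well format; test system: GST-NR2E3 and biotin-RetCOR proteins; read-out basis: percent inhibition of TR-FRET ratio; timing: 5 h incubation at 4 °C; detection: time-resolved FRET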
NR2E3 ag-2 – human photoreceptor-specific nuclear receptor agonism; CHO-S Gal4-NCOR/VP16-NR2E3 two-hybrid, luciferase; inhibition of corepressor binding, % at 3.98 µM; 360,000 tested, 0.35% active;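 active means inhibition above the mean of all tested compounds plus 3 SD, cut at about 70% in these data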;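 further: 0% = DMSO with NR2E3 transfected cells and 100% = cells lacking NR2E3 construct; higher means lower luciferase signal from less NR2E3 corepressor binding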
ADAM17 inh – ADAM17 inhibition, QFRET primary screen; P78536; recombinant ADAM17, EDANS/DABCYL FRET peptide cleavage; inhibition, % at 6.95 µM; 370,000 tested, 0.83% active;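 active means inhibition above the mean of compounds lying between control limits plus 3 SD, set per campaign, cut at about 8.5% in these data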;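 further: 0% = DMSO-only wells as the low control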
Target sequence (P78536 215-824 limits assumed): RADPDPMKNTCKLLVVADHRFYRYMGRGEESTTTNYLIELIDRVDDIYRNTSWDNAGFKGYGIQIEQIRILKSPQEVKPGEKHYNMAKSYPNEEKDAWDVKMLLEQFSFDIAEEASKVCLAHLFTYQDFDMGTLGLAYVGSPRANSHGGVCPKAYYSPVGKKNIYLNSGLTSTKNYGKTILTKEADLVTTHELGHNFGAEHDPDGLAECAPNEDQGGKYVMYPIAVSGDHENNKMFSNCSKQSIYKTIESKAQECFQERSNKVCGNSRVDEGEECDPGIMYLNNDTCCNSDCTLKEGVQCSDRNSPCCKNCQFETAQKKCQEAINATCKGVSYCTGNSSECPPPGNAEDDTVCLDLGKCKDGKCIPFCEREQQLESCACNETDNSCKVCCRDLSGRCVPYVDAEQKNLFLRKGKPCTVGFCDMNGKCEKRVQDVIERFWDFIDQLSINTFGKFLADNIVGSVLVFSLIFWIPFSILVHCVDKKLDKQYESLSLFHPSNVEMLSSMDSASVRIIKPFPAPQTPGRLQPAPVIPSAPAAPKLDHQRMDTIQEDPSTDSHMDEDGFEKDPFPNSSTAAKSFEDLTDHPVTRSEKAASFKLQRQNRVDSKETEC
ADAM10 inh – ADAM10 inhibition, QFRET primary screen. O14672. recombinant ADAM10, EDANS/DABCYL FRET peptide cleavage, 3 h. inhibition, % at 7 µM. 370,000 tested, 0.62% active;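 active means inhibition above a per-campaign cutoff equal to the mean of compounds falling between control-based bounds plus 3 SD, cut at about 20% in these data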;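 further: 0% = DMSO wells while the 100% control is not disclosed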
proKLK7 act – activators of human kallikrein-7 zymogen | AID 652039 | 370,000 tested, 0.9% active | purified proKLK7, EDANS-DABCYL substrate fluorescence; 100% is mature enzyme control, 0% vehicle | activation, % at 7 µM | P49862;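 active means activation above the mean of all tested compounds plus 3 SD, computed per campaign excluding outliers beyond control limits, cut at about 13% in these data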
JMJD2C inh – human JMJD2C demethylase inhibition; Q9H3R0; GST-JMJD2C(1-420) H3K9me3 demethylation, DELFIA europium; inhibition, % at 2.35 µM; 330,000 tested, 0.069% active;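 active means more than half of a compound's replicate wells show inhibition beyond 50%, single wells judged on their own value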;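 further: signal counts dimethyl H3K9 product captured on neutravidin plate; 0% = median of DMSO wells and 100% = 0.3 times that DMSO median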
proKLK7 act conf – confirmation of human kallikrein-7 zymogen activators; shares compounds with proKLK7 act; purified proKLK7, EDANS-DABCYL substrate fluorescence; scaled: vehicle 0, mature enzyme 100; activation, % at 7 µM; 3,200 tested, 68% active;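 active means activation, as change over the incubation, above the mean of all tested compounds plus 3 SD, cut at about 13% in these data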
EDANS-DABCYL int – counter-screen for kallikrein-7 activators: EDANS-DABCYL optical interference | shares compounds with proKLK7 act | EDANS-DABCYL substrate fluorescence interference, no enzyme, 4 h; solvent 0%, active enzyme control 100% | activation, % at 7 µM | 3,200 tested, 80% active | AID 686952;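 active means activation above the all-compound mean plus 3 SD, ignoring values outside control-based bounds, cut at about 4.8% in these data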;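 further: value is the 4 h activation minus the activation read at time zero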
EDANS interf – optically interferes with EDANS-DABCYL fluorescence, kallikrein-7 activator counter-screen; 250 tested, 20% active; EC50, µM; shares compounds with proKLK7 act; EDANS-DABCYL peptide fluorescence interference, no enzyme;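 active means compounds that raise the fluorescence signal in this interference counterscreen, with EC50 at or below 10 µM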;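 further: intact quenched peptide substrate alone read at 355 nm excitation and 520 nm emission; signal is fluorescence gain from T0 to T4 after four hours at room temperature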
Numbers without * were called inactive; i = inactive; . = no result given.

SMILES	NR2E3 ag-1	NR2E3 ag-2	ADAM17 inh	ADAM10 inh	proKLK7 act	JMJD2C inh	proKLK7 act conf	EDANS-DABCYL int	others
CCN1CCN(S(=O)(=O)c2ccc3c4c(cccc24)C(=O)N3CC)CC1	.	5	-350	i	56*	-3	44*	46*
CNc1ccc(Cl)cc1C(N)=O	0	-7	-492	i	17*	-15	11	20*
C/C=C/C(=O)N1CCC(C(=O)NC2CCCc3ccccc32)CC1 (stereo not drawn)	.	.	-1	3	0	.	.	.
COc1ccccc1-c1coc2c(CN3C(C)CCCC3C)c(O)ccc2c1=O (stereo not drawn)	9	-16	-116	-321	-3	-7	.	.
CCS(=O)(=O)Nc1ccc2c(c1)C(=O)N(C)[C@@H]1CC[C@H](CC(=O)NCCOC)O[C@H]1CO2	.	.	-1	2	0	.	.	.
Cc1cc(=O)[nH]c(SCc2nc3ncccn3c2Br)n1	8	-14	-300	i	29*	2	12	15*
Cc1cc(O)ccc1-c1cccc2nccn12	.	-30	-37	-151	1	.	.	.
COCC(=O)Nc1ncc(S(=O)(=O)c2ccc([N+](=O)[O-])cc2)s1	0	-10	-5	-2	0	-1	.	.
Cc1nc(-c2coc3c(CN(C)C)c(O)ccc3c2=O)cs1	1	-8	-259	i	19*	-4	42*	42*
Cc1ccc(Cn2nnc3c(=O)[nH]c(C4CCN(S(=O)(=O)c5ccc(C)cc5)CC4)nc32)cc1	3	41	6	14	0	-4	.	.
CCN(C(=O)COC(=O)CSc1ccccc1)c1c(N)n(Cc2ccccc2)c(=O)[nH]c1=O	-2	-23	-3	4	0	4	.	.
CN(C)CCCNc1oc(-c2ccccc2)nc1C#N	1	-10	-180	i	13	-4	.	.
CC(=O)Nc1ccc(S(=O)(=O)Nc2nc3ccccc3nc2-n2ccc(=NC(=O)c3ccccc3)cc2)cc1	-3	-33	-2	-7	39*	10	40*	16*	EDANS interf=i
C=CCOC(=O)C1=C(C)NC(SCC(=O)NC(=O)OCC)=C(C#N)C1c1cccnc1 (stereo not drawn)	6	-18	-19	-81	20*	-15	27*	17*	EDANS interf=4.4*
CC(=O)NCCC(=O)Nc1ccc(F)cc1C	-2	6	0	-5	-2	2	.	.
COc1cc(C=Nc2ccccc2C(=O)Nc2ccccc2)cc(OC)c1OC	-2	-2	-272	i	19*	3	18*	22*
COc1ccc2[nH]c3c(=S)nc[nH]c3c2c1	-3	-23	-37	-108	21*	24	0	1
COc1ccc(N(CC(=O)NCc2ccc(F)cc2)C(=O)c2snc(C(N)=O)c2N)cc1OC	1	-8	-6	-2	15*	-9	5	4
Cc1cccc(NC(=S)NNC(=S)NC2CCCCC2)c1C	3	-16	-1	1	28*	0	1	-1
CCOC(=O)C1=C(CSc2nc(-c3ccccc3)ccc2C#N)OC(N)=C(C#N)C1c1cccnc1 (stereo not drawn)	0	-120	-186	i	382*	0	384*	347*
Cc1ccc2nc3[nH]c(=O)[nH]c(=O)c3c(N)c2c1	.	-22	-292	i	7	.	.	.
Cc1cccc(-n2c(=O)c(C#N)cc3c(=O)n4ccccc4nc32)c1	-2	-19	i	i	16*	10	51*	72*
CCCc1cc(=O)oc2cc(C)cc(OCC(=O)N3CCC(C(N)=O)CC3)c12	-4	-11	-113	-458	17*	0	4	10*
